In ChEMBL document CHEMBL5653631, “A Potent and Selective ULK1 Inhibitor Suppresses Autophagy and Sensitizes Cancer Cells to Nutrient Stress” (iScience, 2018) one finds inhibition and fold change (FC) data, which are given here for three compounds.

Test [1] addresses Serine/threonine-protein kinase Chk2 (Homo sapiens) (UniProt O96017). Briefly: Inhibition of human recombinant CHK2 at 40 nM in presence of ATP by radiometric assay relative to control.
For test [2], the target named is T1, Muscle, skeletal receptor tyrosine-protein kinase (Homo sapiens) (UniProt O15146).
T1 sequence (whole entry): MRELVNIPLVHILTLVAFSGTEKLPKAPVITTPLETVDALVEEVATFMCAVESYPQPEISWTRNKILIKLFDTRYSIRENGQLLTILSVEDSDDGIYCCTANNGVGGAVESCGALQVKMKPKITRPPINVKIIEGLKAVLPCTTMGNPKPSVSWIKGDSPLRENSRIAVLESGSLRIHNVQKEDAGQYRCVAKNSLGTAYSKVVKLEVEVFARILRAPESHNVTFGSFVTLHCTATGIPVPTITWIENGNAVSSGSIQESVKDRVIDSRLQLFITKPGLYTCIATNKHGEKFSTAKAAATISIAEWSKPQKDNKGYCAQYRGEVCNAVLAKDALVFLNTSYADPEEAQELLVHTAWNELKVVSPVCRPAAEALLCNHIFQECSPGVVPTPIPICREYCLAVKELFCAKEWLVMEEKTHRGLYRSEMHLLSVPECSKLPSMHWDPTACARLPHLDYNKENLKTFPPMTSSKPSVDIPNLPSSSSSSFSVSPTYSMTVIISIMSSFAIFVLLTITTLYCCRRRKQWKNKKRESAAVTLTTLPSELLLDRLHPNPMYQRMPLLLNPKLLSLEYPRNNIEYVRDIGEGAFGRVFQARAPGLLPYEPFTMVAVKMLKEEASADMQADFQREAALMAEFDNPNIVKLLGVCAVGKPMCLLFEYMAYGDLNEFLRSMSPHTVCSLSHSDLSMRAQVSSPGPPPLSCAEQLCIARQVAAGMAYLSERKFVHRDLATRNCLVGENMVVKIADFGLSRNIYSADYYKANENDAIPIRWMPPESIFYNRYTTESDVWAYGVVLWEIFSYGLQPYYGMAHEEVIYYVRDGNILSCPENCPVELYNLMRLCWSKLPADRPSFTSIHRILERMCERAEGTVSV
Briefly: Inhibition of human recombinant MUSK at 40 nM related to control ULK1.

In test [3] the target is STE20-like serine/threonine-protein kinase (Homo sapiens) (UniProt Q9H2G2). In words: Inhibition of human recombinant SLK at 40 nM related to control ULK1.
The target of test [4] is Protein kinase C gamma type (Homo sapiens) (UniProt P05129). In words: Inhibition of human recombinant PKCg at 40 nM in presence of ATP by radiometric assay relative to control.
Test [5] concerns the target Receptor tyrosine-protein kinase erbB-4 (Homo sapiens) (UniProt Q15303). Briefly: Inhibition of human recombinant ErbB4 at 40 nM in presence of ATP by radiometric assay relative to control.
The target of test [6] is Tyrosine-protein kinase Tec (Homo sapiens) (UniProt P42680). In words: Inhibition of human recombinant TEC at 500 nM related to control ULK1.
For test [7], the target named is Serine/threonine-protein kinase tousled-like 2 (Homo sapiens) (UniProt Q86UE8). In words: Inhibition of human recombinant TLK2 at 500 nM in presence of ATP by radiometric assay relative to control.
In test [8] the target is Ribosomal protein S6 kinase alpha-2 (Homo sapiens) (UniProt Q15349). In words: Inhibition of human recombinant RSK3 at 500 nM related to control ULK1.
The target in test [9] is Serine/threonine-protein kinase 32C (Homo sapiens) (UniProt Q86UX6). Briefly: Inhibition of human recombinant YANK3 at 15 nM related to control ULK1.
Test [10] has as its target Myosin light chain kinase, smooth muscle (Homo sapiens) (UniProt Q15746). In words: Inhibition of human recombinant smMLCK at 15 nM related to control ULK1.
The target in test [11] is T2, Eukaryotic translation initiation factor 2-alpha kinase 3 (Homo sapiens) (UniProt Q9NZJ5).
T2 sequence (whole entry): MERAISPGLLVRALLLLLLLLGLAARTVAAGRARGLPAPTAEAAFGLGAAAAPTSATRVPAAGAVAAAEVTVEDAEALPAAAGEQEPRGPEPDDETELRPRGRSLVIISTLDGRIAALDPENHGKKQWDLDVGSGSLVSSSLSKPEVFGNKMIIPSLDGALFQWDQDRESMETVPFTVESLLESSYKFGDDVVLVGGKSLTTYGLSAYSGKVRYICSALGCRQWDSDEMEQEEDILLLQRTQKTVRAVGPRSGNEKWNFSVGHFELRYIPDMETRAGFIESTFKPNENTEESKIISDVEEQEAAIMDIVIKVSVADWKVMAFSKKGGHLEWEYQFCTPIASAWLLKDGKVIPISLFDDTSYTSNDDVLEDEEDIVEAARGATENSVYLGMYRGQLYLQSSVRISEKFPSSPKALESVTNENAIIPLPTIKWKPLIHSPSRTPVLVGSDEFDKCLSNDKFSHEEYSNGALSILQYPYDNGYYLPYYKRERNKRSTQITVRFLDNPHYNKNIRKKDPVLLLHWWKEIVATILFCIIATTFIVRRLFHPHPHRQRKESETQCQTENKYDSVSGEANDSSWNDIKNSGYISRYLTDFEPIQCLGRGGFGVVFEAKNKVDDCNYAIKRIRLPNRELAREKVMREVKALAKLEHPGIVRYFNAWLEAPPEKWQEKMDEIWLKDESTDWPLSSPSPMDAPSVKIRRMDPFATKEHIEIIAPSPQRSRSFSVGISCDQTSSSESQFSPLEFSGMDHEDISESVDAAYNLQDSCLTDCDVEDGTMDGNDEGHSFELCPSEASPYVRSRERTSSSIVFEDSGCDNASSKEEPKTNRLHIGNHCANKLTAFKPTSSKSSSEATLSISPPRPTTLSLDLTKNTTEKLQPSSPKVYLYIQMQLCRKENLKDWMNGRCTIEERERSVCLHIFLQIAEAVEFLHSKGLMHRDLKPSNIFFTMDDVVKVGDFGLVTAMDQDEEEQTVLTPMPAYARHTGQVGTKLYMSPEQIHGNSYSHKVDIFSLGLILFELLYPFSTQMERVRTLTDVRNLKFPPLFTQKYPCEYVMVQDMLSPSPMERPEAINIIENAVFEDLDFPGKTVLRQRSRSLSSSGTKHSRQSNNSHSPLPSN
In words: Inhibition of human recombinant PEK at 15 nM related to control ULK1.

Test [12] deals with 5'-AMP-activated protein kinase catalytic subunit alpha-2 (Homo sapiens) (UniProt P54646). Briefly: Inhibition of human recombinant AMPKa2 at 15 nM related to control ULK1. The gist of the method:
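Panel of 327 recombinant human kinases, each assayed in vitro by radiometric activity assay in duplicate at a single inhibitor concentration per compound, chosen with reference to its ULK1 inhibition. Activity remaining was expressed as percent of vehicle control, and percent inhibition was calculated as 100 minus percent activity remaining.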

The target of test [13] is Serine/threonine-protein kinase Nek6 (Homo sapiens) (UniProt Q9HC98). In words: Inhibition of human recombinant NEK6 at 15 nM in presence of ATP by radiometric assay relative to control.

Structures are written as SMILES.

Sequence of Receptor tyrosine-protein kinase erbB-4 (Homo sapiens) (Q15303 whole entry): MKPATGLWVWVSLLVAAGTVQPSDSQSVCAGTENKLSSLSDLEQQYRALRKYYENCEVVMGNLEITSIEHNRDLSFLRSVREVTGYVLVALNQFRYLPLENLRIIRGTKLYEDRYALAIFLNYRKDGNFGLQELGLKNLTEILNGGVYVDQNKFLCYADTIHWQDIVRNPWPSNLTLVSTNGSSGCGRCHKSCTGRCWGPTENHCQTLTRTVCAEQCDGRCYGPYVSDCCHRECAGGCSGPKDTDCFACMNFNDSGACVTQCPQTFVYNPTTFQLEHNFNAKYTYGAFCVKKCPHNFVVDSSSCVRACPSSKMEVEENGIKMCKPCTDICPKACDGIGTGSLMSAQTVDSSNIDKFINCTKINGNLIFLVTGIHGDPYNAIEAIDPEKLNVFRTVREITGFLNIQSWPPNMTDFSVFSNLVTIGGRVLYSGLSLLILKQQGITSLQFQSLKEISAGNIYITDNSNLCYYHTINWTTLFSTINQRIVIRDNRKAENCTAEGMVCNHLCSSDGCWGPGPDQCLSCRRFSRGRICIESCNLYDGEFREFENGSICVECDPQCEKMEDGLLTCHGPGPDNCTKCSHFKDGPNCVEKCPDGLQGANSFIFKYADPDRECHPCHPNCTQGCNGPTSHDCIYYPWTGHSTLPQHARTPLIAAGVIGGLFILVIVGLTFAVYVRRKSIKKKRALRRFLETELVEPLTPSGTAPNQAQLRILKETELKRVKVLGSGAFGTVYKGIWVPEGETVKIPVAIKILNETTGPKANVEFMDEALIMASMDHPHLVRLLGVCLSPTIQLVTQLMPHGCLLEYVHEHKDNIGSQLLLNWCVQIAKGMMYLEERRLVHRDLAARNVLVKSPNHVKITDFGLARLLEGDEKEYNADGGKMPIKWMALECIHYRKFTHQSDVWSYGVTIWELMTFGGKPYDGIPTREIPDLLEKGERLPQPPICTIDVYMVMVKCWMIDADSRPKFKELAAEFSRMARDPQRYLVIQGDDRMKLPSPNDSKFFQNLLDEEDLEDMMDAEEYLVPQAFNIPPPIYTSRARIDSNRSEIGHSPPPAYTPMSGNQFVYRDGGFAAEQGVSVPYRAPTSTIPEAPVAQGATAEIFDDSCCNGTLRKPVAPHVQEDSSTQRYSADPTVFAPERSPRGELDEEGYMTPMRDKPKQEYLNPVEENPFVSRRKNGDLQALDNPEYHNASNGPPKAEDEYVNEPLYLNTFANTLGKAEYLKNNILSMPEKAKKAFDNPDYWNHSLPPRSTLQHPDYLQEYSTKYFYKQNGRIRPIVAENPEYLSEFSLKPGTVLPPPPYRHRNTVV
Sequence of Tyrosine-protein kinase Tec (Homo sapiens) (P42680 whole entry, looked up): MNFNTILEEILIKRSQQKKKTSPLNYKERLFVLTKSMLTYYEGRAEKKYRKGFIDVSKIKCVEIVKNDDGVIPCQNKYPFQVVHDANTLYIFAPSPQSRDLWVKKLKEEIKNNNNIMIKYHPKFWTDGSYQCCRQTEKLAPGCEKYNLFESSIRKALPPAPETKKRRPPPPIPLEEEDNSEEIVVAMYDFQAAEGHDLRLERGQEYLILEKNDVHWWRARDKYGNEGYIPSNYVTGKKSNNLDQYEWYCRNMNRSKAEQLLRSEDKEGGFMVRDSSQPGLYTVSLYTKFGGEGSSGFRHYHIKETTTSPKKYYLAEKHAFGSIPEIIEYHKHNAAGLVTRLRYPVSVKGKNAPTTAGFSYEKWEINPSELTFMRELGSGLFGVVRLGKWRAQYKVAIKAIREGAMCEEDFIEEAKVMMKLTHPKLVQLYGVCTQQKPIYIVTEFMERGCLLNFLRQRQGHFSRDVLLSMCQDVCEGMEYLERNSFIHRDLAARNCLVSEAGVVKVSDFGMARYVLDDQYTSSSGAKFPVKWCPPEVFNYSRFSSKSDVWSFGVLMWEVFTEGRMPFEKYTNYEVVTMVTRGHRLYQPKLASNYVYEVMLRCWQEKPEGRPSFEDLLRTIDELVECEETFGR
Sequence of Serine/threonine-protein kinase Chk2 (Homo sapiens) (O96017 whole entry): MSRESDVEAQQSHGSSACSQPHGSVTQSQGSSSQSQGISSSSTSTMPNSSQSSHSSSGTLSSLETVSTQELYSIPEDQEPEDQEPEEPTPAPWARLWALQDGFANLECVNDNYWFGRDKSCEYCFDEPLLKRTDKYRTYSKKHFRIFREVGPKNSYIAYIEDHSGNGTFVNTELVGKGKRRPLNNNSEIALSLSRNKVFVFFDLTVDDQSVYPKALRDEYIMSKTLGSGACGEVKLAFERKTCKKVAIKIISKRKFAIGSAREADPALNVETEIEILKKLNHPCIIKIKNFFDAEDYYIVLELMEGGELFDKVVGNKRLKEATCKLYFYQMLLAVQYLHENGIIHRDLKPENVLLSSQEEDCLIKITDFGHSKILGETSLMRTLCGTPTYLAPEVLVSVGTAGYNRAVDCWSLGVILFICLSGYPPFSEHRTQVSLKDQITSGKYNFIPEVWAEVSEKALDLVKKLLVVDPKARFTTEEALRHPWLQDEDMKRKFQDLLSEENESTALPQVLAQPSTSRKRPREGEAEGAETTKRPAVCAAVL
Sequence of Serine/threonine-protein kinase Nek6 (Homo sapiens) (Q9HC98 whole entry): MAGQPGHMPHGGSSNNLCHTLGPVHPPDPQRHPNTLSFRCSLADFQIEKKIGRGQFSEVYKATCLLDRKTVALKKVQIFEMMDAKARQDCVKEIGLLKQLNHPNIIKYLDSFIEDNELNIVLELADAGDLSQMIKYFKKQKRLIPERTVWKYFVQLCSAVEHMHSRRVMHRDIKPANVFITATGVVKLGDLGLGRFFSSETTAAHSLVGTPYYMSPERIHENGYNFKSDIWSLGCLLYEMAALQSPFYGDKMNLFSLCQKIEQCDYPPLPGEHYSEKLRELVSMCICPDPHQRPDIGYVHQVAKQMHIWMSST
Sequence of Serine/threonine-protein kinase tousled-like 2 (Homo sapiens) (Q86UE8 whole entry, looked up): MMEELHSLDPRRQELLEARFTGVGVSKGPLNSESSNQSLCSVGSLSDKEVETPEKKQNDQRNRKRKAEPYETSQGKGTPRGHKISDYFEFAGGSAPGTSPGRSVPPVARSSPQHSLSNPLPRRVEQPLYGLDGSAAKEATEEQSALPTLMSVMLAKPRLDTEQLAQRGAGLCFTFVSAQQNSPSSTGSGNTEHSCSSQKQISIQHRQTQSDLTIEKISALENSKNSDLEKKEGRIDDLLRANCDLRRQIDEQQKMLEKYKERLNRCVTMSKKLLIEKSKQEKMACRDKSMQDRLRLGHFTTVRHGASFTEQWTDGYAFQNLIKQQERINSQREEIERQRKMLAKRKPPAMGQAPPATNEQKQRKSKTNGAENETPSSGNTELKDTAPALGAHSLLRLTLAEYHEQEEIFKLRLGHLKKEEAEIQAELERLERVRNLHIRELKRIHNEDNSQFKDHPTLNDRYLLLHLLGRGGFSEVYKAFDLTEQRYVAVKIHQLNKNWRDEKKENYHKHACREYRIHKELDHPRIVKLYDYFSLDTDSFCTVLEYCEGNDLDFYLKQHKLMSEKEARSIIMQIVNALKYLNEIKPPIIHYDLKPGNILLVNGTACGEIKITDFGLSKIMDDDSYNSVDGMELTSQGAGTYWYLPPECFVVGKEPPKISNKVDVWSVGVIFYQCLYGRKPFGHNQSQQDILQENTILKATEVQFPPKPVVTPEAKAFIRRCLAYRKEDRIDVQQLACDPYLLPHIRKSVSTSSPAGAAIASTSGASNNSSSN
Sequence of Ribosomal protein S6 kinase alpha-2 (Homo sapiens) (Q15349 whole entry): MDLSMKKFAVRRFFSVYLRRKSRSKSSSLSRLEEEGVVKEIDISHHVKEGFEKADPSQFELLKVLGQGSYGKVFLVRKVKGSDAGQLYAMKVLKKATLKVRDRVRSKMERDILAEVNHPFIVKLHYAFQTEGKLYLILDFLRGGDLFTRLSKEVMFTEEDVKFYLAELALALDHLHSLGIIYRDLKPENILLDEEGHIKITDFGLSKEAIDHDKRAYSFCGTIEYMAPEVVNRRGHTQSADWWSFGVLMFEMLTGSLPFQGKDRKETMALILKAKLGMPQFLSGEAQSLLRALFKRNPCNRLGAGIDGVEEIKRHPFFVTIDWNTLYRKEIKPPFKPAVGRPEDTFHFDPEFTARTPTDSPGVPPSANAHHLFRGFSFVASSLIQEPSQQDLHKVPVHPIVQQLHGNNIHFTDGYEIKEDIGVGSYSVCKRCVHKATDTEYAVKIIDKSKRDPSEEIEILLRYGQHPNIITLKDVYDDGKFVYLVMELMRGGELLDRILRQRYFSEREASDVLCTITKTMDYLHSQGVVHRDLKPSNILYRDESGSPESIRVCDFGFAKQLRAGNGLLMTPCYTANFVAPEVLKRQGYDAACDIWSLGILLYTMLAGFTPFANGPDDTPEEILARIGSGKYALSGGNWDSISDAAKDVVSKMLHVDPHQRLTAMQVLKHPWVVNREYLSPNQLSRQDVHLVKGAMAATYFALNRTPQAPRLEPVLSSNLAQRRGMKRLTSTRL

By inhibition is commonly meant how much of the control response was suppressed. Regarding `O=C(N[C@@H](C1CC1)C(F)(F)F)c1cc(-c2cnn3cc(-c4ccc(F)cc4)cnc23)cs1`, the inhibition in test [1], in test [4] and in test [5] was 0% throughout. Moreover, the fold change (FC) in [2] was found to be 0.18; in test [3], 0.

`CNC(=O)c1ccccc1Oc1nc(Nc2cc(OC)c(OC)c(OC)c2)ncc1Br`: the fold change (FC) in test [6] amounted to 0.03; in test [8], 0.66. Moreover, the inhibition in test [7] amounted to 0%.

For the compound `CC(C)[C@H](NC(=O)c1cc(-c2cnn3cc(-c4ccc(OCCN5CCCCC5)cc4)cnc23)cs1)C(F)(F)F`, the fold change (FC) in test [9] came out at 0.03; in test [10], 0; in test [11] it was 0; in test [12], 0.94. For the same compound, the inhibition in test [13] came out at 1%.
